Source: ChEMBL document CHEMBL1151476, “Genetic and biochemical characterization of CAD-1, a chromosomally encoded new class A penicillinase from Carnobacterium divergens” (Antimicrob Agents Chemother, 2008)
≈ marks a conversion by molar mass, not a printed value. Calls of active or inactive are those of the source. No cut-off for these calls is given here.

What was measured:
Carnobacterium divergens [1] = assay: Ratio of Kcat to Km of Carnobacterium divergens BM4489 penicillinase Cad-1 relative to benzyl-penicillin
Carnobacterium divergens [2] = assay: Ratio of Kcat to Km of Carnobacterium divergens BM4489 penicillinase Cad-1
Carnobacterium divergens [3] = assay: Activity of Carnobacterium divergens BM4489 penicillinase Cad-1 assessed as initial rate of hydrolysis by spectrophotometer
Carnobacterium divergens [4] = assay: Activity of Carnobacterium divergens BM4489 penicillinase Cad-1 at 1 uM enzyme concentration assessed as initial rate of hydrolysis by spectrophotometer
Carnobacterium divergens [5] = assay: Antimicrobial activity against Carnobacterium divergens CIP101029 at 0.5 McFarland inoculum size by E-test; type: functional
Carnobacterium divergens [6] = assay: Antimicrobial activity against Carnobacterium divergens CIP101029 at 3 McFarland inoculum size by E-test; type: functional
Carnobacterium divergens [7] = assay: Antimicrobial activity against Carnobacterium divergens BM4489 expressing beta-lactamase CAD1 at 3 McFarland inoculum size by E-test; type: functional
Escherichia coli [8] = assay: Antimicrobial activity against Escherichia coli BL21 (DE3) by E-test; type: functional
In short: (§1)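 MICs read by E-test strips on Mueller-Hinton agar.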

Carnobacterium divergens [9] = assay: Antimicrobial activity against Carnobacterium divergens BM4490 expressing beta-lactamase CAD1 at 0.5 McFarland inoculum size by E-test; type: functional, organism-based
Carnobacterium divergens [10] = assay: Antimicrobial activity against Carnobacterium divergens BM4489 expressing beta-lactamase CAD1 at 0.5 McFarland inoculum size by E-test; type: functional
Escherichia coli [11] = assay: Antimicrobial activity against Escherichia coli BL21 (DE3) harboring pAT514 by E-test; type: functional; in short: as §1
Carnobacterium divergens [12] = assay: Antimicrobial activity against Carnobacterium divergens BM4490 expressing beta-lactamase CAD1 at 3 McFarland inoculum size by E-test; type: functional, organism-based; conditions: 3 M
[13] = Inhibition of Carnobacterium divergens BM4489 penicillinase Cad-1
In short: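 CAD-1 carried a C-terminal His6 tag and was expressed in E. coli BL21-CodonPlus(DE3)-RIPL from pAT514. It was purified by Ni affinity and Superdex 75 gel filtration. Enzyme was preincubated with varied inhibitor for 30 min at 25°C in 100 mM sodium phosphate pH 7.0, then 100 µM nitrocefin was added. Initial hydrolysis rates were followed spectrophotometrically. IC50 is the inhibitor concentration halving the rate.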

[14] = Ratio of IC50 for beta-lactamase TEM-1 over IC50 for Carnobacterium divergens BM4489 penicillinase Cad-1

## CC1(C)S[C@@H]2[C@H](NC(=O)C(C(=O)O)c3ccccc3)C(=O)N2[C@H]1C(=O)O (some centres undefined)
Carnobacterium divergens [1]
  kcat/Km: 0.4
Carnobacterium divergens [2]
  kcat/Km: 24000 M⁻¹ s⁻¹
Carnobacterium divergens [3]
  Km: 245 µM
  kcat: 6 s⁻¹

## CO/N=C(\C(=O)N[C@@H]1C(=O)N2C(C(=O)O)=C(COC(N)=O)CS[C@H]12)c1ccco1
Carnobacterium divergens [4]
  Activity: inactive

## CO/N=C(\C(=O)N[C@@H]1C(=O)N2C(C(=O)[O-])=C(C[N+]3(C)CCCC3)CS[C@H]12)c1csc(N)n1
Carnobacterium divergens [4]
  Activity: inactive

## CO[C@@]1(NC(=O)Cc2cccs2)C(=O)N2C(C(=O)O)=C(COC(N)=O)CS[C@@H]21
Carnobacterium divergens [4]
  Activity: inactive

## O=C(Cc1cccs1)N[C@@H]1C(=O)N2C(C(=O)[O-])=C(C[n+]3ccccc3)CS[C@H]12
Carnobacterium divergens [1]
  kcat/Km: 0.3
Carnobacterium divergens [2]
  kcat/Km: 22000 M⁻¹ s⁻¹
Carnobacterium divergens [3]
  Km: 26 µM
  kcat: 0.56 s⁻¹

## CC1(C)S[C@@H]2[C@H](NC(=O)[C@H](N)c3ccc(O)cc3)C(=O)N2[C@H]1C(=O)O [AMOXICILLIN]
Carnobacterium divergens [5]
  MIC: 0.75 µg/mL (≈ 2.05 µM)
Carnobacterium divergens [6]
  MIC: 2 µg/mL (≈ 5.47 µM)
Carnobacterium divergens [7]
  MIC: 16 µg/mL (≈ 43.8 µM)
Escherichia coli [8]
  MIC: 1.5 µg/mL (≈ 4.1 µM)
Carnobacterium divergens [9]
  MIC: Active
Carnobacterium divergens [10]
  MIC: 4 µg/mL (≈ 10.9 µM)
Escherichia coli [11]
  MIC: > 256 µg/mL
Carnobacterium divergens [12]
  MIC: Active

## CC1(C)S[C@@H]2[C@H](NC(=O)[C@H](N)c3ccccc3)C(=O)N2[C@H]1C(=O)O [AMPICILLIN]
Carnobacterium divergens [1]
  kcat/Km: 48
Carnobacterium divergens [5]
  MIC: 1.5 µg/mL (≈ 4.29 µM)
Carnobacterium divergens [2]
  kcat/Km: 3.19e+06 M⁻¹ s⁻¹
Carnobacterium divergens [6]
  MIC: 2 µg/mL (≈ 5.72 µM)
Carnobacterium divergens [7]
  MIC: 24 µg/mL (≈ 68.7 µM)
Carnobacterium divergens [3]
  Km: 48 µM
  kcat: 153 s⁻¹
Escherichia coli [8]
  MIC: 0.75 µg/mL (≈ 2.15 µM)
Carnobacterium divergens [9]
  MIC: Active
Carnobacterium divergens [10]
  MIC: 3 µg/mL (≈ 8.59 µM)
Escherichia coli [11]
  MIC: > 256 µg/mL
Carnobacterium divergens [12]
  MIC: Active

## C[C@H]1[C@H](NC(=O)/C(=N\OC(C)(C)C(=O)O)c2csc(N)n2)C(=O)N1S(=O)(=O)O [AZTREONAM]
Carnobacterium divergens [5]
  MIC: > 256 µg/mL
Carnobacterium divergens [6]
  MIC: > 256 µg/mL
Carnobacterium divergens [7]
  MIC: > 256 µg/mL
Escherichia coli [8]
  MIC: < 0.016 µg/mL
Carnobacterium divergens [9]
  MIC: Active
Carnobacterium divergens [10]
  MIC: > 256 µg/mL
Escherichia coli [11]
  MIC: < 0.016 µg/mL
Carnobacterium divergens [12]
  MIC: Active
Carnobacterium divergens [4]
  Activity: Active

## CO/N=C(\C(=O)N[C@@H]1C(=O)N2C(C(=O)O)=C(COC(C)=O)CS[C@H]12)c1csc(N)n1 [CEFOTAXIME]
Carnobacterium divergens [5]
  MIC: > 256 µg/mL
Carnobacterium divergens [6]
  MIC: > 256 µg/mL
Carnobacterium divergens [7]
  MIC: > 256 µg/mL
Escherichia coli [8]
  MIC: < 0.016 µg/mL
Carnobacterium divergens [9]
  MIC: Active
Carnobacterium divergens [10]
  MIC: > 256 µg/mL
Carnobacterium divergens [12]
  MIC: Active
Carnobacterium divergens [4]
  Activity: inactive

## CC(C)(O/N=C(\C(=O)N[C@@H]1C(=O)N2C(C(=O)[O-])=C(C[n+]3ccccc3)CS[C@H]12)c1csc(N)n1)C(=O)O [CEFTAZIDIME]
Carnobacterium divergens [5]
  MIC: > 256 µg/mL
Carnobacterium divergens [6]
  MIC: > 256 µg/mL
Carnobacterium divergens [7]
  MIC: > 256 µg/mL
Escherichia coli [8]
  MIC: 0.064 µg/mL (≈ 0.117 µM)
Carnobacterium divergens [9]
  MIC: Active
Carnobacterium divergens [10]
  MIC: > 256 µg/mL
Escherichia coli [11]
  MIC: 0.047 µg/mL (≈ 0.086 µM)
Carnobacterium divergens [12]
  MIC: Active
Carnobacterium divergens [4]
  Activity: inactive

## O=C(O)[C@H]1/C(=C/CO)O[C@@H]2CC(=O)N21 [CLAVULANIC ACID]
[13]
  IC50: 4.7 µM
[14]
  Ratio IC50: 60

## C[C@@H](O)[C@H]1C(=O)N2C(C(=O)O)=C(SCCNC=N)C[C@H]12 [IMIPENEM ANHYDROUS]
Carnobacterium divergens [5]
  MIC: 0.19 µg/mL (≈ 0.635 µM)
Carnobacterium divergens [6]
  MIC: 0.19 µg/mL (≈ 0.635 µM)
Carnobacterium divergens [7]
  MIC: 0.19 µg/mL (≈ 0.635 µM)
Escherichia coli [8]
  MIC: 0.25 µg/mL (≈ 0.835 µM)
Carnobacterium divergens [9]
  MIC: Active
Carnobacterium divergens [10]
  MIC: 0.19 µg/mL (≈ 0.635 µM)
Escherichia coli [11]
  MIC: 0.19 µg/mL (≈ 0.635 µM)
Carnobacterium divergens [12]
  MIC: Active

## Cc1onc(-c2ccccc2)c1C(=O)N[C@@H]1C(=O)N2[C@@H]1SC(C)(C)[C@@H]2C(=O)O [OXACILLIN]
Carnobacterium divergens [1]
  kcat/Km: 45
Carnobacterium divergens [5]
  MIC: 16 µg/mL (≈ 39.9 µM)
Carnobacterium divergens [2]
  kcat/Km: 2.95e+06 M⁻¹ s⁻¹
Carnobacterium divergens [6]
  MIC: 24 µg/mL (≈ 59.8 µM)
Carnobacterium divergens [7]
  MIC: 24 µg/mL (≈ 59.8 µM)
Carnobacterium divergens [3]
  Km: 21 µM
  kcat: 62 s⁻¹
Carnobacterium divergens [9]
  MIC: Active
Carnobacterium divergens [10]
  MIC: 24 µg/mL (≈ 59.8 µM)
Carnobacterium divergens [12]
  MIC: Active

## CC1(C)S[C@@H]2[C@H](NC(=O)Cc3ccccc3)C(=O)N2[C@H]1C(=O)O [PENICILLIN G]
Carnobacterium divergens [5]
  MIC: 3 µg/mL (≈ 8.97 µM)
Carnobacterium divergens [2]
  kcat/Km: 6.6e+06 M⁻¹ s⁻¹
Carnobacterium divergens [6]
  MIC: 6 µg/mL (≈ 17.9 µM)
Carnobacterium divergens [7]
  MIC: 96 µg/mL (≈ 287 µM)
Carnobacterium divergens [3]
  Km: 27 µM
  kcat: 178 s⁻¹
Escherichia coli [8]
  MIC: 4 µg/mL (≈ 12 µM)
Carnobacterium divergens [9]
  MIC: Active
Carnobacterium divergens [10]
  MIC: 12 µg/mL (≈ 35.9 µM)
Escherichia coli [11]
  MIC: > 256 µg/mL
Carnobacterium divergens [12]
  MIC: Active

## CCN1CCN(C(=O)N[C@@H](C(=O)N[C@@H]2C(=O)N3[C@@H]2SC(C)(C)[C@@H]3C(=O)O)c2ccccc2)C(=O)C1=O [PIPERACILLIN]
Carnobacterium divergens [1]
  kcat/Km: 14
Carnobacterium divergens [5]
  MIC: 12 µg/mL (≈ 23.2 µM)
Carnobacterium divergens [2]
  kcat/Km: 914000 M⁻¹ s⁻¹
Carnobacterium divergens [6]
  MIC: 32 µg/mL (≈ 61.8 µM)
Carnobacterium divergens [7]
  MIC: 128 µg/mL (≈ 247 µM)
Carnobacterium divergens [3]
  Km: 70 µM
  kcat: 64 s⁻¹
Escherichia coli [8]
  MIC: 0.38 µg/mL (≈ 0.734 µM)
Carnobacterium divergens [9]
  MIC: Active
Carnobacterium divergens [10]
  MIC: 64 µg/mL (≈ 124 µM)
Escherichia coli [11]
  MIC: > 256 µg/mL
Carnobacterium divergens [12]
  MIC: Active

## CC1(C)[C@H](C(=O)O)N2C(=O)C[C@H]2S1(=O)=O [SULBACTAM]
[13]
  IC50: 43.5 µM

## C[C@]1(Cn2ccnn2)[C@H](C(=O)O)N2C(=O)C[C@H]2S1(=O)=O [TAZOBACTAM]
[13]
  IC50: 0.27 µM

## CC1(C)S[C@@H]2[C@H](NC(=O)[C@H](C(=O)O)c3ccsc3)C(=O)N2[C@H]1C(=O)O [TICARCILLIN]
Carnobacterium divergens [1]
  kcat/Km: 5
Carnobacterium divergens [5]
  MIC: 24 µg/mL (≈ 62.4 µM)
Carnobacterium divergens [2]
  kcat/Km: 330000 M⁻¹ s⁻¹
Carnobacterium divergens [6]
  MIC: 24 µg/mL (≈ 62.4 µM)
Carnobacterium divergens [7]
  MIC: 128 µg/mL (≈ 333 µM)
Carnobacterium divergens [3]
  Km: 106 µM
  kcat: 35 s⁻¹
Escherichia coli [8]
  MIC: 0.75 µg/mL (≈ 1.95 µM)
Carnobacterium divergens [9]
  MIC: Active
Carnobacterium divergens [10]
  MIC: 32 µg/mL (≈ 83.2 µM)
Escherichia coli [11]
  MIC: > 256 µg/mL
Carnobacterium divergens [12]
  MIC: Active
